The values that follow come from ChEMBL document CHEMBL1126017, “Phenylalkyl isothiocyanate-cysteine conjugates as glutathione S-transferase stimulating agents” (J Med Chem, 1992).

In assay [1] the target is T1, Glutathione S-transferase Mu 1 (Mus musculus) (UniProt P10649).
T1 sequence (whole entry): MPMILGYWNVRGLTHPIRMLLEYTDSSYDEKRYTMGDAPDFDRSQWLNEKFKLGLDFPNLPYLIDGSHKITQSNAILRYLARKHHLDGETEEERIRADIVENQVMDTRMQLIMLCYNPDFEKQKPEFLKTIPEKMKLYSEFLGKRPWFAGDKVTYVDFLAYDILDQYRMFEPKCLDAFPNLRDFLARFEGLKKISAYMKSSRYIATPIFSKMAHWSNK
The assay is described as follows: Ratio of glutathione S-transferase activity in tested (cottonseed oil alone + compound) to that of control (cottonseed oil alone). The format is functional. The method in brief:
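Ratio of cytosolic GST specific activity (CDNB substrate, 340 nm, 30 °C) in each tissue of gavaged female A/J mice to that of cottonseed oil-only controls (test/control).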

Assay [2] relates to glutathione S-transferase (Mus musculus). The assay is described as follows: Induction of increased cytosolic glutathione S-transferase activity in large bowel mucosa of A/J mice treated with 3 doses of 0.04 mM compound (dissolved in 0.3 mL of cottonseed oil) for 2 days.
Assay [3] has the same test system. The assay is described as follows: Induction of increased cytosolic glutathione S-transferase activity in large bowel mucosa of A/J mice treated with 3 doses of 0.10 mM compound (dissolved in 0.3 mL of cottonseed oil) for 2 days.
Assay [4] has the same test system. The assay is described as follows: Induction of increased cytosolic glutathione S-transferase activity in forestomach of A/J mice treated with 3 doses of 0.04 mM compound (dissolved in 0.3 mL of cottonseed oil) for 2 days. Particulars: Stomach.
For assay [5] the test system is unchanged. The assay is described as follows: Induction of increased cytosolic glutathione S-transferase activity in small bowel mucosa of A/J mice treated with 3 doses of 0.10 mM compound (dissolved in 0.3 mL of cottonseed oil) for 2 days.
The test system is the same in assay [6]. The assay is described as follows: Induction of increased cytosolic glutathione S-transferase activity in lung of A/J mice treated with 3 doses of 0.04 mM compound (dissolved in 0.3 mL of cottonseed oil) for 2 days.
The test system is the same in assay [7]. The assay is described as follows: Induction of increased cytosolic glutathione S-transferase activity in forestomach of A/J mice treated with 3 doses of 0.10 mM compound (dissolved in 0.3 mL of cottonseed oil) for 2 days. Particulars: Stomach.
For assay [8] the test system is unchanged. The assay is described as follows: Induction of increased cytosolic glutathione S-transferase activity in bladder of A/J mice treated with 3 doses of 0.04 mM compound (dissolved in 0.3 mL of cottonseed oil) for 2 days. As to conditions: Urinary bladder.
The test system is the same in assay [9]. The assay is described as follows: Induction of increased cytosolic glutathione S-transferase activity in liver of A/J mice treated with 3 doses of 0.04 mM compound (dissolved in 0.3 mL of cottonseed oil) for 2 days.
The test system is the same in assay [10]. The assay is described as follows: Induction of increased cytosolic glutathione S-transferase activity in liver of A/J mice treated with 3 doses of 0.10 mM compound (dissolved in 0.3 mL of cottonseed oil) for 2 days.
Assay [11] shares this test system. The assay is described as follows: Induction of increased cytosolic glutathione S-transferase activity in lung of A/J mice treated with 3 doses of 0.10 mM compound (dissolved in 0.3 mL of cottonseed oil) for 2 days.
For assay [12] the test system is unchanged. The assay is described as follows: Induction of increased cytosolic glutathione S-transferase activity in small bowel mucosa of A/J mice treated with 3 doses of 0.04 mM compound (dissolved in 0.3 mL of cottonseed oil) for 2 days.

`NC(CS/C(S)=N/CCCc1ccccc1)C(=O)O` (configuration not stated): in [1], the Ratio is 1.11 [middle of 11 runs]. The Activity (uM min-1 (mg of protein)-1) in assay [2] was 0.26; in assay [3] it was 0.38; in assay [4] it was 0.86; in [5], 0.69; in assay [6], 0.31; in [7], 0.92. For the same molecule, the Activity (uM min-1 (mg of protein)-1) amounted to 6.16 in [8]; 1.2 in assay [9]; 1.35 in assay [10]; 0.29 in [11]; 0.49 in assay [12].
